Data from ChEMBL document CHEMBL1140586, “Design and synthesis of a functionally selective D3 agonist and its in vivo delivery via the intranasal route” (Bioorg Med Chem Lett, 2007).
Activity calls are given as the source filed them. The calls are words filed in the database; no cut-off is given here.

Experiments:
D(3) dopamine receptor = D(3) dopamine receptor (Homo sapiens, UniProt P35462); experiment: Agonist activity at human recombinant dopamine D3 receptor expressed in CHO cells assessed as inhibition of forskolin-stimulated cAMP accumulation; assay type: functional, cell-based
D(3) dopamine receptor, sequence (P35462 whole entry): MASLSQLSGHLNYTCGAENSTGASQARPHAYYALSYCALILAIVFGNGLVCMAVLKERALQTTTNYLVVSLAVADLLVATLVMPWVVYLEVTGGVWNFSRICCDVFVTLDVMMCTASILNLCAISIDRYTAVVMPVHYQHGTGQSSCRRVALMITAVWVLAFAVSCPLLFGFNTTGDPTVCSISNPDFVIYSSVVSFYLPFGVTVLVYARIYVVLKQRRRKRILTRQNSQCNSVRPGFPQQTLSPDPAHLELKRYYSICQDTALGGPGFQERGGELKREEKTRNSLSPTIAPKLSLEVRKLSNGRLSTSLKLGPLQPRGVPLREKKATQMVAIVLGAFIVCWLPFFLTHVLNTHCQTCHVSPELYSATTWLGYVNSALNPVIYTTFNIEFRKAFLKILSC

[1] = Clearance in human; assay type: ADME, organism-based; conditions: in vivo
[2] = target: T1, Muscarinic acetylcholine receptor M1 (Homo sapiens, UniProt P11229); experiment: Binding affinity to human muscarinic M1 receptor
T1 sequence (P11229 whole entry): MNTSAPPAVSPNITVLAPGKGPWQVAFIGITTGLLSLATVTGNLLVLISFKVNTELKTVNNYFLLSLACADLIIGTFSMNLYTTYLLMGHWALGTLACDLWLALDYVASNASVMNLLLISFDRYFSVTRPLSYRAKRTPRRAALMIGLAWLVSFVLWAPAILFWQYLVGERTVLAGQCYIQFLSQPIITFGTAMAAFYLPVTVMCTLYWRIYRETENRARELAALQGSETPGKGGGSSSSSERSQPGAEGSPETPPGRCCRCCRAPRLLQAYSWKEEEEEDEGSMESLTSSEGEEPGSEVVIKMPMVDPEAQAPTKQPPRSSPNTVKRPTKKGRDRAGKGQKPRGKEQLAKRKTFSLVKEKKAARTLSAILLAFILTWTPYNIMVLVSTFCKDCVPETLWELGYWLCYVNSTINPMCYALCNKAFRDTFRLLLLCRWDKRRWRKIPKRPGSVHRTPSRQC

D(2) dopamine receptor = D(2) dopamine receptor (Homo sapiens, UniProt P14416); experiment: Agonist activity at human recombinant dopamine D2 receptor expressed in rat pituitary cells assessed as inhibition of forskolin-stimulated cAMP accumulation; assay type: functional, cell-based, Pituitary gland cell
D(2) dopamine receptor, sequence (P14416 whole entry): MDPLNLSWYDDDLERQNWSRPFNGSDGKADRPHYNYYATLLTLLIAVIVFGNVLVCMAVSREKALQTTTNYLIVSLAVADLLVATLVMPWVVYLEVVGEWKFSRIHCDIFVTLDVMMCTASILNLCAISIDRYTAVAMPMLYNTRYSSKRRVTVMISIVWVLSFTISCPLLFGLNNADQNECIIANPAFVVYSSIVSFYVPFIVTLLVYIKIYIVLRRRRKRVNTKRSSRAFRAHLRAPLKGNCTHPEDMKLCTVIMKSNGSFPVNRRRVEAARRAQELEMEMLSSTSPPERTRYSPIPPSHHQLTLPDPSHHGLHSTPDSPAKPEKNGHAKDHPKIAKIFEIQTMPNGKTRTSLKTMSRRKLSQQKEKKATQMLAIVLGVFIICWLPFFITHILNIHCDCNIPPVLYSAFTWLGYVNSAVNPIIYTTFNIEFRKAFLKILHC

[3] = Distribution coefficient, log D at pH 7.4; assay type: physicochemical; conditions: octanol/water
[4] = Dissociation constant, pKa of the compound; assay type: physicochemical
[5] = Solubility of the compound; assay type: physicochemical
[6] = Apparent permeability across Caco-2 cells at 1 uM; assay type: ADME, cell-based; conditions: human
[7] = Protein binding in rat plasma; assay type: ADME, cell-free; conditions: read-out: PB (converted)
[8] = Protein binding in dog plasma; assay type: ADME, cell-free, Canis lupus familiaris; conditions: read-out: PB (converted)
[9] = Protein binding in human plasma; assay type: ADME, cell-free; conditions: read-out: PB (converted)
D(1A) dopamine receptor = D(1A) dopamine receptor (Homo sapiens, UniProt P21728); experiment: Binding affinity to dopamine D1 receptor
D(1A) dopamine receptor, sequence (P21728 whole entry): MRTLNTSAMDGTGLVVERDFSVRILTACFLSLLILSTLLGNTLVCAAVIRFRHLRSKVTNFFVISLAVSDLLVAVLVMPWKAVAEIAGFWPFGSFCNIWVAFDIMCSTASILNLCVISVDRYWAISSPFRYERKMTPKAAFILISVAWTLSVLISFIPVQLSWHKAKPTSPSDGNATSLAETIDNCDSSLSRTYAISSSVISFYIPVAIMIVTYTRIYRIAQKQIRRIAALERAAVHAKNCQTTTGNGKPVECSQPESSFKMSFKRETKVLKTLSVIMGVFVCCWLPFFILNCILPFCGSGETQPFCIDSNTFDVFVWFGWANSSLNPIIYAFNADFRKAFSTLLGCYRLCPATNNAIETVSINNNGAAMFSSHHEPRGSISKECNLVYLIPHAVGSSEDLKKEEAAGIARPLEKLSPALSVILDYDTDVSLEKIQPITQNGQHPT
Method in brief: (§1)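 Broad commercial ligand-binding panel profiling, including dopamine D1 and D5 receptors; reported as IC50.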

D(1B) dopamine receptor = D(1B) dopamine receptor (Homo sapiens, UniProt P21918); experiment: Binding affinity to dopamine D5 receptor; method in brief: as §1
D(1B) dopamine receptor, sequence (P21918 whole entry): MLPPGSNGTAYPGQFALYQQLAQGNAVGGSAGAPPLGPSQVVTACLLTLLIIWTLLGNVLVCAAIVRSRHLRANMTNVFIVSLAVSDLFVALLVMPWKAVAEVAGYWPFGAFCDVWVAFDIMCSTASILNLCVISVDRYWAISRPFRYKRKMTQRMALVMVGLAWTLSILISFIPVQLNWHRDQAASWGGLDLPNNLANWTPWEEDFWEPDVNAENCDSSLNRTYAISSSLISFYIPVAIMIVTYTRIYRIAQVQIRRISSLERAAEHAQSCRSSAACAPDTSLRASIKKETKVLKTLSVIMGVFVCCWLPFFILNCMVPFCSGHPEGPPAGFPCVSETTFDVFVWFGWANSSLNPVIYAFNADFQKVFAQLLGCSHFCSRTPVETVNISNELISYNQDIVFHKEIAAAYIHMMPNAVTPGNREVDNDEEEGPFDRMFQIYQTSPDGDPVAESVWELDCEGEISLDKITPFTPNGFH

[10] = target: T2, 5-hydroxytryptamine receptor 1A (Homo sapiens) (UniProt P08908); experiment: Binding affinity to human 5HT1A receptor at 100 nM
T2 sequence (whole entry): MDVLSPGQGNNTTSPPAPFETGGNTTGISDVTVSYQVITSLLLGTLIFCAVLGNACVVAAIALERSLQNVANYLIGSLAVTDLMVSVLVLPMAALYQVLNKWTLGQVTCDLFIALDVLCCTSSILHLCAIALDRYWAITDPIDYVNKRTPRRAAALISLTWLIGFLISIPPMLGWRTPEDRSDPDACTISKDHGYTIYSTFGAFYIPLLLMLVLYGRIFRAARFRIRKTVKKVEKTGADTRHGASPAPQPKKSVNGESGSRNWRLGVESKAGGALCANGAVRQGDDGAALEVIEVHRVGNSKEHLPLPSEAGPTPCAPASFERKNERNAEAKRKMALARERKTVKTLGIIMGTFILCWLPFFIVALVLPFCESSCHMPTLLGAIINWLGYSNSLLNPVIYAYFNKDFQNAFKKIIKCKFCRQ
Method in brief: (§2)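 Single-concentration binding screen in the Cerep wide ligand profile panel at the human 5HT1A receptor. Read-out is percent binding activity at each test concentration.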

[11] = target: T2, 5-hydroxytryptamine receptor 1A (Homo sapiens); experiment: Binding affinity to human 5HT1A receptor at 10 uM; method in brief: as §2
[12] = target: T2, 5-hydroxytryptamine receptor 1A (Homo sapiens); experiment: Agonist activity at human recombinant 5HT1A at 1 uM; assay type: functional
[13] = target: T3, 5-hydroxytryptamine receptor 1A (Homo sapiens, UniProt P08908); experiment: Antagonist activity at human recombinant 5HT1A receptor; assay type: functional
T3 sequence (P08908 whole entry): T2 sequence (whole entry)

[14] = target: 5-hydroxytryptamine receptor 2A (Rattus norvegicus, UniProt P14842); experiment: Binding affinity to rat 5HT2A receptor
5-hydroxytryptamine receptor 2A, sequence (P14842 whole entry): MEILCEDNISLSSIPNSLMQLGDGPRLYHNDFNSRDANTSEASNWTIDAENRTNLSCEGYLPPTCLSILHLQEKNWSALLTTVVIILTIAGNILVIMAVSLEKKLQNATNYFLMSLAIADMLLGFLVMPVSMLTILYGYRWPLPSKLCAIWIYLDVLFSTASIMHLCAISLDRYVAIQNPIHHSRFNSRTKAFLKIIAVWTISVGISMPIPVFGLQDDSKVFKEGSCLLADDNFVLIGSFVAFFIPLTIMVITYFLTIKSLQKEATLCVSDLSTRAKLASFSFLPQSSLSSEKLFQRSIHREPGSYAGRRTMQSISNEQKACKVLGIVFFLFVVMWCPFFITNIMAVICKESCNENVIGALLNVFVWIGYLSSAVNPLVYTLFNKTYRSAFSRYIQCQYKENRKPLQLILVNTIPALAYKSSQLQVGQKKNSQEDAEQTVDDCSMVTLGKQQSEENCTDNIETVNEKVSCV

[15] = target: T4, Alpha-1A adrenergic receptor (Rattus norvegicus, UniProt P43140); experiment: Binding affinity to rat alpha-1A adrenergic receptor
T4 sequence (P43140 whole entry): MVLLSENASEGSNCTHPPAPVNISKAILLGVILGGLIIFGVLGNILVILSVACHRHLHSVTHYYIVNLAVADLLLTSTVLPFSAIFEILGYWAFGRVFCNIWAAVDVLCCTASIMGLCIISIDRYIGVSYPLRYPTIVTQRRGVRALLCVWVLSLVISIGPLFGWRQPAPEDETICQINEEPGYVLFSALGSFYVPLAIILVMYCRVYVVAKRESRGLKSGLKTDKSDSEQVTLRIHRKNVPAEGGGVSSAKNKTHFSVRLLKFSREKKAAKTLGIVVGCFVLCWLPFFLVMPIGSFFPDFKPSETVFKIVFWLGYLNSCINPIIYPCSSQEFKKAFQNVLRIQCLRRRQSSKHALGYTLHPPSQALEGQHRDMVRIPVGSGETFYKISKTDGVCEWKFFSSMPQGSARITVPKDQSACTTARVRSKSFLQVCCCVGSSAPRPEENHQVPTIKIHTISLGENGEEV

[16] = target: T5, Alpha-2A adrenergic receptor (Homo sapiens, UniProt P08913); experiment: Binding affinity to human alpha-2A adrenergic receptor
T5 sequence (P08913 whole entry): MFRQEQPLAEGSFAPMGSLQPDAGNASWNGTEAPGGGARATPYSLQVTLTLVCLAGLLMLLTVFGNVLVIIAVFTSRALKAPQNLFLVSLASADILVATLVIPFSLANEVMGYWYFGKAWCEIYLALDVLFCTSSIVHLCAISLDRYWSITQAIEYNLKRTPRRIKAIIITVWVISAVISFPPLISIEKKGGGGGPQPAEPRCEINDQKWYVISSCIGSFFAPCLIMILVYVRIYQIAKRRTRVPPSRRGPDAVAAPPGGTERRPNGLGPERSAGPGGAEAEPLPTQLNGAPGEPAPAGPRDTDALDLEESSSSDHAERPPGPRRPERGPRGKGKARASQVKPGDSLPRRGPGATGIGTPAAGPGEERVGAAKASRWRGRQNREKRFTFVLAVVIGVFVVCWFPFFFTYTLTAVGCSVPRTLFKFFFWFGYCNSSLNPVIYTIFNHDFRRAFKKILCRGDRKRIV

Histamine H1 receptor = Histamine H1 receptor (Homo sapiens, UniProt P35367); experiment: Binding affinity to human histamine H1 receptor
Histamine H1 receptor, sequence (P35367 whole entry): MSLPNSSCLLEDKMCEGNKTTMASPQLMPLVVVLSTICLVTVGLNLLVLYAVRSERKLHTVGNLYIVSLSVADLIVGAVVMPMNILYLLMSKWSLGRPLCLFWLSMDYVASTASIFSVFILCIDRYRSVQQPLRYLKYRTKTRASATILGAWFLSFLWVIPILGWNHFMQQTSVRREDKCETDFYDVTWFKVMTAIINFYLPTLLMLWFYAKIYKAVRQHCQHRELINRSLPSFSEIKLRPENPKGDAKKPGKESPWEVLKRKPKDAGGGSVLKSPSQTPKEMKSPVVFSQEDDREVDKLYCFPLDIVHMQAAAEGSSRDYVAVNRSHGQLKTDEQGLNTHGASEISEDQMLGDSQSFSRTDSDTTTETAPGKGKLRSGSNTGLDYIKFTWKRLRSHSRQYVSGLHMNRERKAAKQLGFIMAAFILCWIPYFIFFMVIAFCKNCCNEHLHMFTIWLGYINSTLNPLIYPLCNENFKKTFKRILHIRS

[17] = Stability in human hepatocytes; assay type: ADME, cell-based, Liver, Hepatocyte
Method in brief: (§3)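 Rat, dog and human hepatocyte incubations; read-out was the disappearance half-life of parent compound, in minutes.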

[18] = Stability in rat hepatocytes; assay type: ADME, cell-based, Liver, Hepatocyte; method in brief: as §3
[19] = Stability in dog hepatocytes; assay type: ADME, cell-based, Liver, Hepatocyte; method in brief: as §3
[20] = Tmax in rat at 2 mg/kg administered by intranasal route; assay type: ADME, organism-based; design: dose 2 mg/kg; conditions: in vivo, inhaled or intranasal
Method in brief: (§4)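 Rat study: compound freshly prepared in saline. An intravenous reference dose of 1 mg/kg was given as a bolus. Intranasal doses of 0.5 and 2 mg/kg were given as 20 µl into one nostril by pipette.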

[21] = Half life in rat at 2 mg/kg administered by intranasal route; assay type: ADME, organism-based; design: dose 2 mg/kg; conditions: in vivo, inhaled or intranasal; method in brief: as §4
[22] = Intranasal bioavailability in rat at 2 mg/kg; assay type: ADME, organism-based; conditions: in vivo, inhaled or intranasal; method in brief: as §4
[23] = Intranasal bioavailability in dog at 0.3 mg/kg; assay type: ADME, organism-based, Canis lupus familiaris; conditions: in vivo, inhaled or intranasal
Method in brief: (§5)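 Dogs, male (n = 2) and female (n = 2). Compound freshly prepared in saline. The intravenous reference was a 10-min infusion at 3 ml/kg/h of a 0.2 mg/ml solution, giving a final dose of 0.1 mg/kg. Intranasal doses of 0.1 and 0.3 mg/kg were given as 100 µl into one nostril by spray device.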

[24] = target: Voltage-gated inwardly rectifying potassium channel KCNH2 (Homo sapiens, UniProt Q12809); experiment: Displacement of dofetilide from hERG
Voltage-gated inwardly rectifying potassium channel KCNH2, sequence (Q12809 whole entry): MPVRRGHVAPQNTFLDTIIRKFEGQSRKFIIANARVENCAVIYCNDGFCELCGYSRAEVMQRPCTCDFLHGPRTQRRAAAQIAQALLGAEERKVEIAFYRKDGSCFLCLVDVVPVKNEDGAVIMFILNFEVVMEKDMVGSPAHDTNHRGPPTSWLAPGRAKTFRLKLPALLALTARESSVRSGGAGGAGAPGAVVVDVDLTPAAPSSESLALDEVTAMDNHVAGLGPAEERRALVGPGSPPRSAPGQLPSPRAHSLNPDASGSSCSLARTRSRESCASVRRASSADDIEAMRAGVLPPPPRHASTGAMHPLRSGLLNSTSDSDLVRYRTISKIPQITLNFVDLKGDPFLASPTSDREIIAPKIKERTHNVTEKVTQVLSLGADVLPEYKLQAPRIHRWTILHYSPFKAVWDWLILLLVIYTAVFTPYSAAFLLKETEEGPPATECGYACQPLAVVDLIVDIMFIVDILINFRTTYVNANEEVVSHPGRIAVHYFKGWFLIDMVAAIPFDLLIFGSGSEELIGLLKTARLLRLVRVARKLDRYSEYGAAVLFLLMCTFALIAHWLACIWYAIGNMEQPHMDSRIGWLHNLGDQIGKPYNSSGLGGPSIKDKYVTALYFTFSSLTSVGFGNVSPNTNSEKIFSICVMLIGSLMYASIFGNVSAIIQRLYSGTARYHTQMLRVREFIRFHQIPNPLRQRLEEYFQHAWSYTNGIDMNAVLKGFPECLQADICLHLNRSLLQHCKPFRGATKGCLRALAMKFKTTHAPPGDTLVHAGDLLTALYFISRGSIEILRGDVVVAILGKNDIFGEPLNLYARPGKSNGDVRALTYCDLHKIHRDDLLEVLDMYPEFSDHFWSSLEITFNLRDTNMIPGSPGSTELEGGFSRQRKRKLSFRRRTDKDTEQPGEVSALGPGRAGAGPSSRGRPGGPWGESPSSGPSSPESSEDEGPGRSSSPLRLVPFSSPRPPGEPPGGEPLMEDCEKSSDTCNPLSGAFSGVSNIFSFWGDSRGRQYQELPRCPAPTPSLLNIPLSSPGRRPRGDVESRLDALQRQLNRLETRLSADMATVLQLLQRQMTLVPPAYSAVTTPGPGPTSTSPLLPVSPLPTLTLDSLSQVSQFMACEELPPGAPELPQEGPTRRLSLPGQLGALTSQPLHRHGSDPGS

Canis familiaris [25] = experiment: Effect on male erectile dysfunction in sc dosed dog; assay type: functional, Canis lupus familiaris
Method in brief: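 Animal models of male erectile dysfunction, with multiple subcutaneous dosing; ED50 expressed as free drug concentration.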

Canis familiaris [26] = experiment: Toxicity in sc dog assessed as nausea upto […]; assay type: organism-based, Canis lupus familiaris; conditions: in vivo
Canis familiaris [27] = experiment: Toxicity in sc dog assessed as emesis upto […]; assay type: organism-based, Canis lupus familiaris; conditions: in vivo
Canis familiaris [28] = experiment: Toxicity in sc dog assessed as hypotensive effects upto […]; assay type: organism-based, Canis lupus familiaris; conditions: in vivo
[29] = Tmax in dog at 0.3 mg/kg; assay type: ADME, organism-based, Canis lupus familiaris; design: dose 0.3 mg/kg; conditions: in vivo; method in brief: as §5
[30] = Half life in dog at 0.3 mg/kg; assay type: ADME, organism-based, Canis lupus familiaris; design: dose 0.3 mg/kg; conditions: in vivo; method in brief: as §5

CCCN1CCOC(c2cccc(O)c2C)C1 (centres undefined)
EC50 (D(3) dopamine receptor): > 1000 nM

CCCN1CCOC(c2cccc(C(N)=O)c2)C1 (centres undefined)
EC50 (D(3) dopamine receptor): > 1000 nM

CC(C)(C)NCC(O)c1cc(O)cc(O)c1 (centres undefined) [TERBUTALINE]
clearance [1]: 3.1 mL/min/kg

CCCN1CCOC(c2ccc(O)c(C(N)=O)c2)C1 (centres undefined)
EC50 (D(3) dopamine receptor): 427 nM

CCCN1CCO[C@H](c2cccc(O)c2)C1
Ki [2]: > 1000 nM | EC50 (D(2) dopamine receptor): > 10000 nM | EC50 (D(3) dopamine receptor): 8 nM | Emax (D(3) dopamine receptor): > 90% | logD [3]: 1 | pKa [4]: 7.4 | solubility [5]: > 1000 mg/mL | Papp at 1 µM [6]: 38 ×10⁻⁶ cm/s | fraction unbound [7]: 0.59 | fraction unbound [8]: 0.24 | fraction unbound [9]: 0.35 | IC50 (D(1A) dopamine receptor): > 10000 nM | IC50 (D(1B) dopamine receptor): > 10000 nM | Activity [10]: 16% | Activity [11]: 95% | Activity [12]: inactive | IC50 [13]: > 20000 nM | Ki [14]: 970 nM | Ki [15]: > 1000 nM | Ki [16]: > 1000 nM | Ki (Histamine H1 receptor): > 2000 nM | half-life [17]: 61 min | half-life [18]: 28 min | half-life [19]: 18 min | Tmax [20]: 5 min | half-life [21]: 18 min | bioavailability [22]: 20% | bioavailability [23]: 33% | Ki [24]: > 4000 nM | ED50 (Canis familiaris [25]): 0.2 nM | Activity (Canis familiaris [26]): Non-toxic | Activity (Canis familiaris [27]): Non-toxic | Activity (Canis familiaris [28]): Non-toxic | Tmax [29]: 5 min | half-life [30]: 96 min

CCCN1CCOC(c2cc(O)cc(C#N)c2)C1 (centres undefined)
EC50 (D(3) dopamine receptor): > 10000 nM

CCCN1CCOC(c2cccc(C(=O)O)c2)C1 (centres undefined)
EC50 (D(2) dopamine receptor): > 10000 nM | EC50 (D(3) dopamine receptor): > 1000 nM

CCCN1CCOC(c2cccc(N)c2)C1 (centres undefined)
EC50 (D(2) dopamine receptor): > 1000 nM | EC50 (D(3) dopamine receptor): > 1000 nM

CCCN1CCOC(c2ccc(Cl)c(O)c2)C1 (centres undefined)
EC50 (D(3) dopamine receptor): > 688 nM

CCCN1CCOC(c2ccc(O)c(-n3cnnc3)c2)C1 (centres undefined)
EC50 (D(3) dopamine receptor): > 1000 nM

CCCN(CCC)CCc1cccc2c1CC(=O)N2 [ROPINIROLE]
EC50 (D(2) dopamine receptor): 83 nM

CCCN1CCOC(c2ccccc2)C1 (centres undefined)
EC50 (D(2) dopamine receptor): > 10000 nM | EC50 (D(3) dopamine receptor): > 1000 nM
